Screening data deposited in PubChem by several laboratories.
PREPL inh – inhibits the human prolyl oligopeptidase-like enzyme. Q4J6C6. recombinant PREPL, fluorescence polarization activity-based probe. inhibition, % at 5.96 µM. actives 0.68% (n = 320,000); in the data active = inhibition above about 43%
UBC13 polyUb – inhibitors of human UBC13 polyubiquitin chain formation | P61088 | TR-FRET | inhibition, % at 20 µM | actives 0.47% (n = 330,000) | AID 485273; in the data active = inhibition above about 45%, passing the limit was not always enough
Target sequence (P61088 whole entry, looked up): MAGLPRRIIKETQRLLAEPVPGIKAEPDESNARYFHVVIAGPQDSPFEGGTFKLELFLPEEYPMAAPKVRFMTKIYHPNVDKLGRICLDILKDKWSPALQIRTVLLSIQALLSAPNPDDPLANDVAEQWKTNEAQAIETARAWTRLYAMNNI
ALR inh – human ALR oxidase inhibition via reduced H2O2; P55789; purified ALR, DTT oxidation, H2O2 HRP-luminol luminescence; inhibition, % (test concentration not listed); actives 3.8% (n = 290,000); AID 485317;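 active = mean replicate inhibition above about 79%, with every replicate also reaching it, limit read from the data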
SUMO HTRF inh – inhibitors of human SUMOylation (UBC9); HTRF SUMOylation assay, SAE1/SAE2 + UBC9, in vitro; actives 0.36% (n = 290,000); P63279; inhibition, % at 35 µM; in the data active = inhibition above about 50%, passing the limit was not always enough
Target sequence (P63279 whole entry, looked up): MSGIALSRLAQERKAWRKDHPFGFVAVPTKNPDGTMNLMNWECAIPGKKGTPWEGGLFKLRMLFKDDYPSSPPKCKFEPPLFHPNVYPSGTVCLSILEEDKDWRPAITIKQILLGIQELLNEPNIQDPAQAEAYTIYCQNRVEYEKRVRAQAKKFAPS
Rin1 Abl inh – inhibitors of human Rin1-Abl protein interaction; P00519+Q13671; inhibition, % at 7.35 µM; actives 0.4% (n = 360,000); TR-FRET Rin1/Abl binding, biochemical; in the data active = inhibition above about 5%, passing the limit was not always enough
RBBP9 inhibitor – inhibitors of human serine hydrolase RBBP9. recombinant RBBP9, FP-Rh probe fluorescence polarization. inhibition, % at 7.94 µM. actives 0.2% (n = 220,000);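 active = inhibition above the campaign mean of all tested compounds plus 3 SD, cut at about 14% in these data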
Target sequence (O75884 whole entry, looked up): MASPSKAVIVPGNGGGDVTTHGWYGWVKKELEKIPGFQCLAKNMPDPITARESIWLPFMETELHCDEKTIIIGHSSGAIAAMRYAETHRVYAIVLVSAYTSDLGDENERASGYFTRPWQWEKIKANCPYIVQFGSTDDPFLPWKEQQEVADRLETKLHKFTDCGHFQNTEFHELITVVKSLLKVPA
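System: RBBP9 protein | Quantity: 2.5 µM RBBP9 dispensing solution, before mixing | Reagent: FP-Rh probe, 375 nM dispensing solution | Timing: Enzyme-compound preincubation 30 min, then probe labeling 45 min, 25 °C | Measured by: Fluorescence polarization | Read-out: % inhibition | Replication: One well per compound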
Each line names hits and unclear results; the compound was inactive in the other large screens. Only some compounds are listed: those with a hit (about 4.3% of all), similar ones and a draw of the others.

C[C@]12CC[C@H]3C(=CCc4cc(O)ccc43)[C@@H]1CCC2=O	ALR inh 94
COc1ccc(-c2nc3cnccn3c2Nc2ccc(C)cc2)cc1	ALR inh 85.7
CNC(=O)CCc1[nH]c2ccccc2c1Sc1ccccc1	ALR inh 98
CNC(=O)CN1C(=O)c2cccc3cccc1c23	none
CCCOc1ccc(/C=N/Nc2ccccn2)cc1OC	none
Oc1ccccc1NCC(O)Cn1ccc2ccccc21 (stereo unspecified)	PREPL inh 45, ALR inh inconclusive
Cc1ccc(-c2nc(C#N)c(NCCN3CCCCC3)o2)cc1	ALR inh 92
O=[N+]([O-])c1ccc(Nc2ccccc2O)c2nonc12	ALR inh 99 (no result: PREPL inh, RBBP9 inhibitor)
O=C(NC1CCS(=O)(=O)C1)c1cccnc1 (stereo unspecified)	none (no result: Rin1 Abl inh)
COc1cccc(NC(=O)CCCn2nc(C)c3c(C)n(-c4ccccc4)nc3c2=O)c1	none (no result: RBBP9 inhibitor)
COc1ccccc1OCC(O)Cn1c(=N)n(Cc2ccccc2)c2ccccc21 (stereo unspecified)	none
CC(=O)Nc1c(O)nc(SCC(=O)Nc2nnc(CC(C)C)s2)[nH]c1=O	ALR inh 85
CCOC(=O)Cc1csc(NC(=O)CN2CCOCC2)n1	none (no result: RBBP9 inhibitor)
COc1ccc(S(=O)(=O)N2CCN(C(=O)c3cc4c(s3)CCC4)CC2)cc1	none (no result: SUMO HTRF inh, RBBP9 inhibitor)
O=C(O)c1cc(NC(=O)c2cccc(C(=O)Nc3cc(C(=O)O)cc(C(=O)O)c3)c2)cc(C(=O)O)c1	none (no result: RBBP9 inhibitor)
O=C(NCC1CCCO1)c1ccc(NC(=O)c2cc(F)c(F)cc2Cl)cc1 (stereo unspecified)	none (no result: RBBP9 inhibitor)
O=C(CN1CCN(S(=O)(=O)c2ccc(Cl)cc2)CC1)c1ccc(O)c(O)c1	ALR inh 98.8 (no result: RBBP9 inhibitor)
COc1ccc2nc(N3CCCC3)[nH]c2c1	ALR inh 96
C#CCOCCOCCOCCNc1nc(N2CCN(C(=O)[C@H]([C@@H](C)CC)n3cc([C@@H](N)CO)nn3)CC2)nc(N2CCN(C(=O)[C@H](Cc3cc4ccccc4[nH]3)n3cc([C@@H](N)Cc4ccc(O)cc4)nn3)CC2)n1	PREPL inh 49, UBC13 polyUb 98 (no result: Rin1 Abl inh, RBBP9 inhibitor)
CCc1nnc(N/N=C/c2c(C)[nH]c3ccccc23)n1N	ALR inh 99
O=C(NCCCN1CCCC1)Nc1ccccc1[N+](=O)[O-]	none (no result: RBBP9 inhibitor)
COC(=O)/C(=C/c1c[nH]c2ccccc12)NC(C)=O	none
CC(=O)Nc1ccc(S(=O)(=O)NC2CC2)cc1	none (no result: RBBP9 inhibitor)
CS(=O)(=O)Oc1ccc(/C=C2\C(=N)N3N=C(CC(=O)N4CCOCC4)SC3=NC2=O)cc1Cl	ALR inh 82.4 (no result: RBBP9 inhibitor)
Cc1ccc(/C=C2/SC(=O)NC2=S)o1	none (no result: PREPL inh, ALR inh)
CCOc1cc(/C=C(/C#N)C(=O)Nc2ccc(O)cc2)cc(Br)c1O	ALR inh 98.7
CCCCC(CC)CNC(=O)Cn1c(=S)[nH]c2ncccc2c1=O (stereo unspecified)	none (no result: Rin1 Abl inh)
C#CCOCCOCCOCCNc1nc(N2CCN(C(=O)[C@H](Cc3cc4ccccc4[nH]3)n3cc([C@@H](N)C(C)CC)nn3)CC2)nc(N2CCN(C(=O)[C@H](CCCCN)n3cc([C@@H](N)CO)nn3)CC2)n1 (stereo partly specified)	UBC13 polyUb 110 (no result: Rin1 Abl inh)
Cc1ccc(C(=O)Nc2ccsc2C(=O)O)cc1	none (no result: ALR inh, RBBP9 inhibitor)
N[C@@H](Cc1ccc(O)c(I)c1)C(=O)O	none (no result: Rin1 Abl inh)
COc1ccc(C(=O)/C=C/c2ccc(OCc3ccccc3)cc2)cc1CSCC(=O)O	ALR inh 99 (no result: PREPL inh, RBBP9 inhibitor)
COc1ccc(NC2CCCN(C(=O)CCc3scnc3C)C2)cc1 (stereo unspecified)	ALR inh 99 (no result: RBBP9 inhibitor)
O=C(O)c1ccccc1Nc1cc(Cl)c2nonc2c1[N+](=O)[O-]	none (no result: RBBP9 inhibitor)
COc1cc(NS(=O)(=O)c2ccc(NC(=O)CSC3=NCCS3)cc2)nc(OC)n1	ALR inh 99 (no result: Rin1 Abl inh)
Nc1ncnc2c1c(-c1ccc(Oc3ccccc3)cc1)cn2C1CCCC1	none (no result: SUMO HTRF inh, RBBP9 inhibitor)
COc1ccc(-c2noc(CSc3nc(-c4ccccc4)cc(=O)[nH]3)n2)cc1	none
C=CCn1c(=N)n(CC(=O)OCC)c2ccccc21	ALR inh 99
N#Cc1c(/N=C/c2ccc(-c3ccccc3C(=O)O)o2)sc2c1CCCC2	none (no result: ALR inh, RBBP9 inhibitor)
CCN(CC)CCn1c(SCC(=O)NCc2ccccc2)nc2c(sc3ccccc32)c1=O	ALR inh 97
CN(C)CCC(=O)N1c2ccccc2Sc2ccc(C(F)(F)F)cc21	ALR inh 98 (no result: RBBP9 inhibitor)
O=[N+]([O-])c1ccc(CSC2=NCCN2)cc1	ALR inh 99 (no result: RBBP9 inhibitor)
